Screening data from PubChem.
Only some compounds are listed: those with a hit (about 2.6% of all), similar ones and a draw of the others.
SENP6 inh = blocks the human protease SENP6. 330,000 tested, 1.8% active. Q9GZR1. AID 2599. inhibition, % at 10 µM. Recombinant SENP6 catalytic domain, aminoluciferin luminescence;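 active = inhibition above about 50% at the single tested dose, limit read from the data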;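 note: plate controls were DMSO wells with enzyme for no effect and DMSO wells lacking enzyme for full effect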
SENP1 FRET inh = inhibitors of human SENP1 SUMO protease catalytic domain; Q9P0U3; recombinant SENP1 catalytic domain, CyPet-SUMO1-YPet FRET cleavage; inhibition, % at 10 µM; 360,000 tested, 0.21% active;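 active = inhibition at least 30% at 10 µM, raw YFP signal under a set limit, fluorescence ratio 0.5 to 1.5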;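 note: 0% = enzyme with DMSO and 100% = no enzyme wells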
Target sequence (Q9P0U3 419-644 limits assumed): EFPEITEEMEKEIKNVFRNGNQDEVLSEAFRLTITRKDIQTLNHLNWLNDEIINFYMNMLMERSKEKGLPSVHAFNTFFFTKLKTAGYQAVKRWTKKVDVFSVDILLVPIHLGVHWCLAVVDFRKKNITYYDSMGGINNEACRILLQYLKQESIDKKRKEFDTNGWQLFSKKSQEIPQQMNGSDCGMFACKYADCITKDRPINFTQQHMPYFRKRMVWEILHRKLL
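Material – human SENP1 catalytic domain · Input – SENP1 enzyme, 20 pM final · Compound dosing – single concentration of 10 µM compound, 0.5% DMSO final · Timing – enzyme reaction for 50 min at room temperature, dark · Measured by – FRET fluorescence in CFP and YFP emission channels · Control set – no-enzyme wells low, DMSO-plus-enzyme wells high control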
SENP7 inh = SENP7 protease inhibition | inhibition, % at 5 µM | AID 434973 | Q9BQF6 | 330,000 tested, 1.5% active | recombinant SENP7, Z-RLRGG-aminoluciferin luminescence, 40 min;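 active = inhibition above about 50% at the single test dose, limit read from the data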;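 note: plate controls were DMSO with enzyme for no effect and no enzyme buffer wells for full effect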
Target sequence (Q9BQF6 706-1050 limits assumed): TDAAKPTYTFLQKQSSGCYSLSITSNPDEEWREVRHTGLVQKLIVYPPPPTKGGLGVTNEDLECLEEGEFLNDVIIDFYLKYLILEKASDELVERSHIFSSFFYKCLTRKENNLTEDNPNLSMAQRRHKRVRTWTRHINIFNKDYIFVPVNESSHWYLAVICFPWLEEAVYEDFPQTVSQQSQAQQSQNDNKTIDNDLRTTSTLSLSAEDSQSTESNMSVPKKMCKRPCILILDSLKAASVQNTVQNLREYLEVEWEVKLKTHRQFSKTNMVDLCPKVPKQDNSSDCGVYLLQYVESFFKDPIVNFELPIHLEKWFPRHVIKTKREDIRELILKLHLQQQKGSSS
SENP8 block-1 = blocks the human protease SENP8 | purified SENP8, Z-RLRGG-aminoluciferin cleavage, luminescence | Q96LD8 | inhibition, % at 10 µM | 330,000 tested, 1.2% active | AID 2540; in the data active = inhibition above about 50%
SENP8 block-2 = blocks human SENP8 cleavage of Nedd8 substrate. AID 602440. recombinant SENP8, Nedd8 substrate fluorescence. 360,000 tested, 0.64% active. inhibition, % at 20 µM. Q96LD8; in the data active = inhibition mostly above about 40%, no sharp cut-off; inactive = mostly below about 27%
UCH37 inh = human UCH37 deubiquitinating enzyme inhibition; Q9Y5K5; purified proteasome/UCH37, Ub-AMC cleavage fluorescence; inhibition, % (concentration not given with the values); 330,000 tested, 0.33% active;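 active = mean inhibition over replicate wells above about 20%, limit read from the data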;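 note: 0% = compound-free wells with enzyme and 100% = wells lacking proteasome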
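Material: human UCH37 enzyme supplied as purified proteasome complex. Measure: % inhibition of Ub-AMC cleavage fluorescence. Medium: pH 7.4 Tris-HCl (50 mM) with ovalbumin, ATP-MgCl2, DTT. Times: 30 min preincubation with enzyme, 25 min cleavage at room temperature. Detection: AMC fluorescence intensity at 355/460 nm.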
SENP8 confirm = human SENP8 inhibition, confirmed; Recombinant SENP8, Z-RLRGG-aminoluciferin luminescence, 60 min; AID 488912; inhibition, % at 12.5 µM; 6,200 tested, 40% active; shares compounds with SENP7 inh;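 active = mean inhibition across replicates above about 50%, limit read from the data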
SENP6 confirm = human SENP6 inhibition, confirmed. shares compounds with SENP7 inh. recombinant SENP6, Z-RLRGG-aminoluciferin luminescence. inhibition, % at 12.5 µM. 6,200 tested, 58% active. AID 488915
SENP7 conf = confirmation of human SENP7 protease inhibitors | shares compounds with SENP7 inh | recombinant SENP7, Z-RLRGG-aminoluciferin luminescence, 40 min | inhibition, % at 12.5 µM | 6,200 tested, 69% active
Casp3 SENP sel = inhibits human caspase-3 in SENP selectivity test. shares compounds with SENP7 inh. AID 488918. inhibition, % at 12.5 µM. purified caspase-3, Z-DEVD-aminoluciferin luminescence, 60 min. 6,200 tested, 60% active;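 active = mean inhibition above about 50%, limit read from the data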;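 note: plate controls were enzyme with DMSO for no effect and wells without caspase-3 for full effect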
Luc interf = luminescence interference (SENP counter-screen); shares compounds with SENP7 inh; Pre-incubated SENP8/Z-RLRGG-aminoluciferin, luciferase luminescence interference; inhibition, % at 12.5 µM; 6,200 tested, 39% active; AID 488919;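 active = mean inhibition above about 50% when retested at one dose, limit read from the data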;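 note: plate controls were DMSO wells with completed reaction for no effect and substrate without enzyme for full effect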
UCH37 reconfirm = confirmation of human UCH37 deubiquitinating enzyme inhibitors | shares compounds with UCH37 inh | Proteasome-bound UCH37, Ub-AMC cleavage fluorescence | inhibition, % at 20 µM | 480 tested, 27% active | AID 624100;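 active = average inhibition over replicates above about 50%, so the earlier screening hit is confirmed, limit read from the data; inactive = the rest, counted as false positives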;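 note: based on cleavage rate fitted by regression over a 30 min kinetic read; 0% = proteasome plus Ub-AMC and 100% = Ub-AMC without proteasome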
The depositor's hits bear a star; . = no result shown.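 Rule for the calls, unless noted: active = mean inhibition above about 50% in the one-dose retest (limit read from the data); inactive = the rest.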

SMILES	SENP6 inh	SENP1 FRET inh	SENP7 inh	SENP8 block-1	SENP8 block-2	UCH37 inh	SENP8 confirm	SENP6 confirm	SENP7 conf	Casp3 SENP sel	Luc interf	UCH37 reconfirm
CC[n+]1c(/C=C/c2c[nH]c3ccccc23)ccc2cc(C)ccc21	-9	.	1	6	.	29*	.	.	.	.	.	42
O=C(NC1(O)C(=O)c2ccccc2C1=O)c1c(Cl)cccc1Cl	65*	3	60*	64*	97*	80*	67*	86*	75*	9	6	52*
C/C(C=NNC(=O)c1ccccn1)=C/c1ccccc1	.	.	.	.	.	10	.	.	.	.	.	.
CCOC(=O)N1CCN(C2=C(NS(=O)(=O)c3ccc(C)cc3)C(=O)c3ccccc3C2=O)CC1	64*	4	36	35	82*	42*	5	26	3	5	-7	53*
COc1ccc(/C=C/C(=O)c2ccoc2)cc1	6	1	-6	-17	-12	2	.	.	.	.	.	.
CCc1cc(C(=O)Nc2ccccc2)cs1	67*	2	75*	52*	5	4	64*	66*	92*	81*	77*	.
COc1ccccc1NC(=O)COC(=O)c1ccc([N+](=O)[O-])s1	91*	6	51*	72*	22	72*	75*	85*	37	5	-14	5
COC(CNC(=O)c1cccnc1)OC	0	2	2	0	1	-3	.	.	.	.	.	.
Cc1ccc(S(=O)(=O)Oc2ccccc2C=NO)cc1	.	.	.	.	.	0	.	.	.	.	.	.
Cc1ccc(Cl)cc1NC1=C/C(=N\S(=O)(=O)c2cccs2)c2ccccc2C1=O	75*	2	76*	78*	85*	43*	82*	96*	77*	85*	0	31
Cc1ccc(N2C(=O)c3cccc4cccc(c34)C2=O)cc1	-20	-1	-8	-2	-13	-5	.	.	.	.	.	.
COc1cc(C=NNC(N)=S)ccc1OCC(=O)Nc1ccc(C)cc1	.	.	.	.	.	0	.	.	.	.	.	.
NS(=O)(=O)c1ccc(NC(=O)COC(=O)c2ccc([N+](=O)[O-])s2)cc1	-19	1	33	59*	38	69*	37	86*	47	19	8	-9
CC(C)CC(C(O)=C(C#N)c1nc2ccccc2[nH]1)N1C(=O)c2ccccc2C1=O (stereo not drawn)	.	.	.	.	.	3	.	.	.	.	.	.
O=C(NC1(O)C(=O)c2ccccc2C1=O)c1ccccc1	70*	3	63*	65*	99*	84*	75*	89*	81*	7	10	74*
Cc1oc2c(c1C(=O)O)C(=O)c1ccccc1C2=O	63*	18	18	30	45*	49*	12	52*	30	51*	18	46
O=c1[nH]c(Nc2ccccc2)cc2cc(Br)ccc12	96*	-113	94*	97*	-174	44*	96*	98*	96*	95*	18	19
CCOC(=O)c1c(C)[nH]c(N=Nc2ccccc2Cl)c1C	-2	1	31	17	35	5	.	.	.	.	.	.
Cc1ccc(S(=O)(=O)Nc2cccc(-c3ccc(N4CCCCCC4)nn3)c2)cc1C	-6	-3	5	-10	-10	6	.	.	.	.	.	.
Cc1noc(C)c1S(=O)(=O)N1CCC(C(=O)NCCCN2CC(C)CC(C)C2)CC1 (stereo not drawn)	1	1	6	5	13	3	.	.	.	.	.	.
CN(CC(=O)Nc1ccccc1Cl)C(=O)COC(=O)c1ccc([N+](=O)[O-])s1	70*	3	16	69*	15	76*	78*	85*	28	49	-10	13
Cc1oc2c(c1C(=O)c1ccccc1)C(=O)C(=O)c1ccccc1-2	83*	21	42	65*	99*	49*	-4	72*	49	5	-1	33
CC(=O)c1ccc(NC2=C(N3CCOCC3)C(=O)c3ccccc3C2=O)cc1	53*	-85	9	29	59*	32*	21	56*	37	9	2	51*
CCOC(=O)C1=C(COC(=O)c2ccc([N+](=O)[O-])s2)NC(=O)NC1C (stereo not drawn)	75*	-8	44	76*	32	83*	82*	87*	52*	18	-3	27
O=C(c1cc(-c2ccccc2)on1)N1CCCC1	17	2	46	1	26	1	.	.	.	.	.	.
SMILES	SENP6 inh	SENP1 FRET inh	SENP7 inh	SENP8 block-1	SENP8 block-2	UCH37 inh	SENP8 confirm	SENP6 confirm	SENP7 conf	Casp3 SENP sel	Luc interf	UCH37 reconfirm
Cc1ccc(C=NN2CCN(c3ccncc3S(=O)(=O)N3CCCCC3)CC2)cc1	.	.	.	.	.	5	.	.	.	.	.	.
CC(=NNC(=O)c1cccs1)c1cccs1	.	.	.	.	.	1	.	.	.	.	.	.
COc1cccc2sc(N)nc12	2	0	-8	5	9	-2	.	.	.	.	.	.
O=C(NN=Cc1ccc2c(c1)OCO2)c1cc(-c2ccccc2)nc2ccccc12	.	.	.	.	.	-11	.	.	.	.	.	.
Cc1cc2sc3ccc(C#CC4(O)CCCCC4)cc3c(=O)c2cc1C	97*	-135	99*	94*	-293	2	-4	14	24	73*	2	.
Cc1ccc(NC2=C(N3CCOCC3)C(=O)c3ccccc3C2=O)cc1	80*	-124	35	68*	71*	28*	72*	83*	72*	88*	29	26
O=[N+]([O-])c1ccc(N2CCCC2)cc1NCc1ccccc1	-2	2	1	1	36	4	.	.	.	.	.	.
Cc1cccc(NC(=O)c2ccc3nccnc3c2)n1	8	1	3	-4	-13	1	.	.	.	.	.	.
CCOC(=O)c1nnn(-c2ccc(OC)cc2)c1N	-7	2	7	3	25	1	.	.	.	.	.	.
O=C(Nc1cccc(Cl)c1)ON=Cc1ccncc1	.	.	.	.	.	6	.	.	.	.	.	.
